According to ChEMBL document CHEMBL3091430, “Design and evaluation of xanthine based adenosine receptor antagonists: potential hypoxia targeted immunotherapies” (Bioorg Med Chem, 2013):
Active and inactive are the calls of the source. The rule behind the calls is not given here.

Assays:
[1] = Photostability of the compound assessed as compound remaining after 2 weeks by HPLC analysis; type: physicochemical; settings: 336 h
[2] = Partition coefficient, log K of the compound; type: physicochemical; settings: octanol/water
[3] = Octanol-water partition coefficient, log P of the compound by HPLC analysis; type: physicochemical
Lymphocyte = experiment: Induction of mAB-CD3-mediated IFN-gamma production in CGS-21680-treated C57/BL6 mouse lymphocytes at 0.5 uM after 24 hrs by ELISA; type: functional, cell-based
Outline: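 C57/BL6 mouse splenic lymphocytes activated with 0.1 μg/mL anti-CD3 mAb, then immediately given 1, 10 or 100 nM CGS 21680 with or without antagonist at 0.5 μM. Supernatant IFN-gamma measured after 24 h by sandwich ELISA (paired mAb with standard), in pg/mL; triplicates, mean ± SEM.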

[4] = target: Adenosine receptor A2a (Mus musculus) (UniProt Q60613); experiment: Antagonist activity at adenosine A2A receptor in C57/BL6 mouse lymphocytes assessed as inhibition of CGS-21680-mediated cAMP accumulation after 15 mins by ELISA; type: functional, cell-based
Outline: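 Splenic lymphocytes from C57/BL6 mice stimulated with 1 μM CGS 21680 (A2AR agonist), with or without antagonist over 0.1–10 μM; 15 min at 37 °C, stopped with 1 N HCl. Intracellular cAMP quantified by ELISA, expressed as pmol/million cells; triplicate samples, mean ± SEM.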

[5] = Half life in rat; type: ADME, organism-based; settings: in vivo
[6] = Photostability of the compound assessed as compound remaining measured within 7 days by HPLC analysis; type: physicochemical; settings: read-out: Stability
[7] = Photostability of the compound assessed as compound remaining measured within 24 hrs by HPLC analysis; type: physicochemical; settings: read-out: Stability
[8] = Half life in mouse at 20 mg/kg, ip by HPLC analysis; type: ADME, organism-based; parameters: dose 20 mg/kg, route intraperitoneal; settings: in vivo

Chain of Adenosine receptor A2a (Mus musculus) (Q60613 whole entry): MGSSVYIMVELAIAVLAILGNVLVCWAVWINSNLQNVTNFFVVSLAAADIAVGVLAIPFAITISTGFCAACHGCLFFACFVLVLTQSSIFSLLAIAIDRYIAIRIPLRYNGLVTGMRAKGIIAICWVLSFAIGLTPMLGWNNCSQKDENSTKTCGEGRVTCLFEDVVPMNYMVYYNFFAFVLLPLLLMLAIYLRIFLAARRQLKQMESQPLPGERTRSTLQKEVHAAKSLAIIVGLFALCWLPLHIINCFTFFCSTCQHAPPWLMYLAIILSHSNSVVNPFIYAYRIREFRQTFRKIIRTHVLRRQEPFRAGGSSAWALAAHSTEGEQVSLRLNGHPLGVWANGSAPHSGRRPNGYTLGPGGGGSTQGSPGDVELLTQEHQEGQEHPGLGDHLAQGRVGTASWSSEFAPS

## CCn1c(=O)c2c(nc(/C=C/c3ccc(C(=O)OCCOCCOCCOCCOCCOCCOCCOCCOC)c(OC)c3)n2C)n(CC)c1=O
[1]
  Stability: Stable
[2]
  log K: 0.145
[3]
  logP: 2.8
Lymphocyte
  Activity: Active

## CCn1c(=O)c2c(nc(/C=C/c3ccc(C(=O)OC)c(OC)c3)n2C)n(CC)c1=O
[4]
  inhibition: Active

## CCn1c(=O)c2c(nc(/C=C/c3ccc(OC)c(OC)c3)n2C)n(CC)c1=O [ISTRADEFYLLINE]
[2]
  log K: 0.162
[5]
  half-life: 120 min
[6]
  remaining at 168 h: > 50%
[7]
  remaining at 24 h: 10%
[3]
  logP: 2.98
Lymphocyte
  Activity: Active

## Nc1nc(NCCc2ccc(O)cc2)nc2nc(-c3ccco3)nn12 [ZM-241385]
[8]
  half-life: < 60 min
